From ChEMBL document CHEMBL1127414 (J Med Chem, 1994) come the findings set out here.

Assay [1] has as its system Mus musculus. In words: Tested for its ability to inhibit the incorporation of [5-3H]-mevalonolactone into cholesterol by in vivo mouse assay by peroral administration at a dose of 12 mg/kg. Type of assay: functional. The conditions noted are these: route oral. The procedure, abridged:
(§1)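 Female Swiss Webster mice (~25 g), six per group, dosed po by gavage with inhibitor suspended in 5% emulphor. 30 min later, 0.5 μCi/mouse [5-3H]mevalonolactone in saline given sc. Livers removed 30 min after that and saponified in KOH/EtOH overnight at 55 °C, then petroleum-ether extracted. Nonsaponifiable dpm counted. Compounds first tested at a single dose (typically 12 or 24 mg/kg).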

For assay [2], the target named is T1, Squalene synthase (Mus musculus) (UniProt P53798).
T1 sequence (whole entry): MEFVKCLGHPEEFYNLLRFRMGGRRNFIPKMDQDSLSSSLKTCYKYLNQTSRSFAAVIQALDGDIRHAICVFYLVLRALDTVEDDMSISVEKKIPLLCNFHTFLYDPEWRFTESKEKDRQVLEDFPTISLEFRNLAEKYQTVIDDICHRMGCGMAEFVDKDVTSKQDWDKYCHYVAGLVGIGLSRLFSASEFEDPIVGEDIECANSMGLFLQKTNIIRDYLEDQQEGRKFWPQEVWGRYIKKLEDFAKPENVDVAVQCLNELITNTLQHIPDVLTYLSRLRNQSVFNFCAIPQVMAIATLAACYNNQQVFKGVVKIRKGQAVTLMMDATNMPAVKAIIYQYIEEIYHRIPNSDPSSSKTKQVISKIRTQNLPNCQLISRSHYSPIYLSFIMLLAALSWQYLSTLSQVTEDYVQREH
In words: Tested for the effective dose required for the incorporation of [5-3H]-mevalonolactone into cholesterol by in vivo mouse assay by peroral administration. It counts as functional, organism-based. The essentials: as §1

The target of assay [3] is T2, Squalene synthase (Rattus norvegicus, UniProt Q02769).
T2 sequence (Q02769 whole entry): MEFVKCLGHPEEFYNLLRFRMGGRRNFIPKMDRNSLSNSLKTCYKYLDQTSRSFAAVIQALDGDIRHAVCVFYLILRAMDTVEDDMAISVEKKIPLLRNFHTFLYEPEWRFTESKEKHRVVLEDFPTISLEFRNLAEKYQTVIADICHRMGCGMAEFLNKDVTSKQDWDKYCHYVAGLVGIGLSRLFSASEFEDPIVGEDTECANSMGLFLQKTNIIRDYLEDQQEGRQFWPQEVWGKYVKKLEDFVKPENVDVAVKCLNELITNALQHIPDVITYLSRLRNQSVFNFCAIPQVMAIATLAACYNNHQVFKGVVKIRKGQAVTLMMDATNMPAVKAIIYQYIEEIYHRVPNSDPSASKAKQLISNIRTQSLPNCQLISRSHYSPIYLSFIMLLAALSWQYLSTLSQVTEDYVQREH
Kind of assay: Concentration required for inhibition of rat liver squalene synthase enzyme at 161 nM; Not active.

Assay [4] addresses T2, Squalene synthase. In words: Concentration required for inhibition of rat liver squalene synthase enzyme at 161 nM; NA = not active.
Assay [5] has as its system Trichophyton benhamiae. Kind of assay: Concentration required to inhibit growth of MF 4864 strain of Trichophyton mentagrophytes. Type of assay: functional, Arthroderma benhamiae. The procedure, abridged:
(§2)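 Broth microdilution against a panel of clinically relevant fungal strains. Read-out was the minimum fungicidal concentration in μg/mL.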

In assay [6] the test system is Cryptococcus neoformans. Kind of assay: Concentration required to inhibit growth of MY 1051 strain of Cryptococcus neoformans. It counts as functional. The procedure, abridged: as §2
The test system of assay [7] is Cryptococcus neoformans. In words: Concentration required to inhibit growth of MY 2061 strain of Cryptococcus neoformans. It counts as functional. The procedure, abridged: as §2
Assay [8] deals with Candida albicans. In words: Concentration required to inhibit growth of MY 1750 strain of Candida albicans. It counts as functional. The essentials:
as §2

The test system of assay [9] is Candida parapsilosis. In words: Concentration required to inhibit growth of MY 1010 strain of Candida parapsilosis. It counts as functional. Conditions: Lodderomyces parapsilosis; call rule not given here. The essentials:
as §2

Assay [10] relates to HepG2. Kind of assay: Concentration required to inhibit cholesterol synthesis in Hep G2 cells. Type of assay: functional, cell-based. The conditions noted are these: Homo sapiens. The essentials:
(§3)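 Hep G2 cells held 2 days in lipoprotein-depleted FBS to stimulate sterol synthesis, then given inhibitor in serum-free medium for 2 h. 15 μCi [5-3H]mevalonate (0.2 mCi/mmol) added for 1 h. Cells washed and saponified, and radioactivity counted by scintillation.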

For assay [11], the system named is Aspergillus fumigatus. Kind of assay: Concentration required to inhibit growth of MF 4839 strain of Aspergillus fumigatus. It counts as functional. The essentials:
as §2

The test system of assay [12] is Candida tropicalis. Kind of assay: Concentration required to inhibit growth of MY 1012 strain of Candida tropicalis. It counts as functional. The essentials: as §2
Assay [13] deals with Candida albicans. In words: Concentration required to inhibit growth of MY 1055 strain of Candida albicans. Type of assay: functional. The essentials: as §2
The test system of assay [14] is Mus musculus. Kind of assay: Ability to inhibit the incorporation of [5-3H]-mevalonolactone into cholesterol by in vivo mouse assay by peroral administration at a dose of 24 mg/kg. Type of assay: functional. Conditions: route oral. The essentials:
as §1

The target of assay [15] is T2, Squalene synthase. Kind of assay: Tested for inhibition against squalene synthase enzyme in rat liver.
For assay [16], the target named is T3, Squalene synthase (Rattus norvegicus) (UniProt Q02769).
T3 sequence (whole entry): T2 sequence (Q02769 whole entry)
Kind of assay: Concentration required to inhibit rat liver squalene synthase enzyme relative to control (L-694,599). The procedure, abridged: (§4)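 Enzyme from rat liver. […] Inhibitors added in DMSO (0.3% final) as 3-fold serial dilutions, usually up to 30 ng/mL (about 40 nM). IC50 read from % inhibition vs log concentration.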

Assay [17] deals with HepG2. Kind of assay: Concentration of compound required to inhibit cholesterol synthesis in Hep G2 cells relative to control (IC50 of L-694,599). Type of assay: functional, Homo sapiens. The essentials:
as §3

The subject of assay [18] is Mus musculus. In words: Tested for its ability to inhibit the incorporation of [5-3H]-mevalonolactone into cholesterol by in vivo mouse assay by peroral administration at a dose of 40 mg/kg. Type of assay: functional. The conditions noted are these: route oral. The procedure, abridged:
as §1

Assay [19] deals with HepG2. In words: Concentration required to inhibit cholesterol synthesis in Hep G2 cells relative to control (IC50 of L-694,599). Type of assay: functional, Homo sapiens. The essentials: as §3
Assay [20] has as its target T3, Squalene synthase (Rattus norvegicus). In words: concentration required to inhibit rat liver squalene synthase enzyme relative to control (L-694,599). The procedure, abridged:
as §4

Values after ≈ are worked out from the molar mass of the structure shown. Where only a bound is given, the exact number is not on record here.

By inhibition in vivo is commonly meant the drop in the measured response relative to a control, in per cent. The term ED50 denotes the dose at which the effect has come halfway, by size or by number of responders. In general, IC50 refers to the concentration needed to halve the response being measured. With `C=C(CCC12OC(C(=O)O)C(O)(C(=O)O)C(C(=O)O)(O1)[C@H](OC(=O)CCCN)[C@H]2O)[C@@H](OC(C)=O)[C@H](C)Cc1ccccc1` (some centres not stated), the inhibition in vivo at 12 mg/kg in [1] came out at 0%. For the same molecule, the ED50 in assay [2] was over 12 mg/kg. The IC50 result in [3] was “Not Active”.

Turning to `C=C(CCC12OC(C(=O)O)C(O)(C(=O)O)C(C(=O)O)(O1)[C@H](OC(=O)C(C)(C)C)[C@H]2O)[C@@H](OC(C)=O)[C@H](C)Cc1ccccc1` (some centres not stated), in assay [1], the inhibition in vivo at 12 mg/kg is -2%. The molecule further registered an ED50 in [2] of over 12 mg/kg. The IC50 result in assay [3] is recorded as “Not Active”.

Regarding `C=C(CCC12OC(C(=O)O)C(OCCC)(C(=O)O)C(C(=O)O)(O1)[C@H](O)[C@H]2O)[C@@H](OC(C)=O)[C@H](C)Cc1ccccc1` (some centres not stated), the IC50 entry in assay [3] is given as “Not Active”.

For `C=C(CCC12OC(C(=O)O)C(OCCCCCCCCCCCCCC)(C(=O)O)C(C(=O)O)(O1)[C@H](OCCCCCCCCCCCCCC)[C@H]2O)[C@@H](OC(C)=O)[C@H](C)Cc1ccccc1` (some centres not stated), in [4], the IC50 result is recorded as “Not Active”.

With `C=C(CCC12OC(C(=O)O)C(O)(C(=O)O)C(C(=O)O)(O1)[C@H](OC(=O)OCCCCCCCCCC)[C@H]2O)[C@@H](OC(C)=O)[C@H](C)Cc1ccccc1` (some centres not stated), the MFC is under 0.06 µg/mL in assay [5]; 8 µg/mL (≈ 11.1 µM) in assay [6]; 0.25 µg/mL (≈ 0.346 µM) in assay [7]; 16 µg/mL (≈ 22.1 µM) in assay [8]; 2 µg/mL (≈ 2.77 µM) in assay [9]; 2 µg/mL (≈ 2.77 µM) in assay [11]. Moreover, the MFC is 2 µg/mL (≈ 2.77 µM) in assay [12] and 8 µg/mL (≈ 11.1 µM) in assay [13]. For the same molecule, in [10], the IC50 stood at 2400 nM. Further, the inhibition in vivo at 24 mg/kg in assay [14] is 28%.

As for `C=C(CCC12OC(C(=O)O)C(O)(C(=O)O)C(C(=O)O)(O1)[C@H](OC)[C@H]2O)[C@@H](OC(C)=O)[C@H](C)Cc1ccccc1` (some centres not stated), the inhibition in vivo at 12 mg/kg in assay [1] worked out at 73%. Besides, the ED50 in assay [2] was under 12 mg/kg. This molecule also came in with an IC50 in [15] of 22 nM. Moreover, the Relative activity in assay [16] was 0.004.

Take `C=C(CCC12OC(C(=O)O)C(O)(C(=O)O)C(C(=O)O)(O1)[C@H](OC(=O)CCCCCCC)[C@H]2O)[C@@H](OC(C)=O)[C@H](C)Cc1ccccc1` (some centres not stated): the Relative activity in assay [17] was determined as 0.57; in [16], 0.17. For the same molecule, the IC50 in assay [10] came out at 9600 nM; in assay [15], 0.66 nM.

As to `CCCC(=O)O[C@@H]1[C@@H](O)C2(CCCCc3ccccc3)OC(C(=O)O)C(O)(C(=O)O)C1(C(=O)O)O2` (some centres not stated), the inhibition in vivo at 12 mg/kg in assay [1] was determined as 5%. In [15], this molecule gave an IC50 of over 3000 nM. The molecule further registered a Relative activity in assay [16] of 0.

On to `CCCC(=O)O[C@@H]1[C@@H](O)C2(CCCC[C@H](C)Cc3ccccc3)OC(C(=O)O)C(O)(C(=O)O)C1(C(=O)O)O2` (some centres not stated), for which the inhibition in vivo at 12 mg/kg in assay [1] was -3%. In [15], this molecule displayed an IC50 of 110 nM. The Relative activity in assay [16] stood at 0.0026.

`C=C(CCC12OC(C(=O)O)C(O)(C(=O)O)C(C(=O)O)(O1)[C@H](OCCCCCCCCCCCCCC)[C@H]2O)[C@@H](OC(C)=O)[C@H](C)Cc1ccccc1` (some centres not stated): the inhibition in vivo at 40 mg/kg in assay [18] was found to be 0%. For the same molecule, the values for the Relative activity in assay [19] and in assay [20] were 6 and 1.26, respectively. Further, the values for the IC50 in assay [10] and in assay [15] were 1500 nM and 0.09 nM, respectively.
